{"source": "ChEMBL document CHEMBL1126796", "about": "“2-(Alkylamino)nicotinic acid and analogs. Potent angiotensin II antagonists” (J Med Chem, 1993)", "key": {"[1]": {"system": "Rattus norvegicus", "test": "% decrease in blood pressure after 4 hours at a dose of 1 mg/kg in male rats by using Furosemide-treated spontaneous hypertensive model; IA means inactive", "assay_type": "functional, organism-based", "set-up": "dose 1 mg/kg", "summary_of_the_method": "(§1)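 Male SHR, 20-24 weeks old, pretreated with furosemide 10 mg/kg sc at 22 and 4 h before the experiment; compound dosed orally. Arterial pressure was recorded from an indwelling femoral artery catheter with on-line blood pressure and heart rate analysis. Read-out is % fall in blood pressure at 4 h and at 24 h, ±SEM, with number of rats.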"}, "[2]": {"test": "Tmax value after oral dose of 3.87 mg/kg", "assay_type": "ADME, organism-based", "set-up": "dose 3.87 mg/kg, route oral", "conditions": "in vivo", "summary_of_the_method": "(§2)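 Male Sprague-Dawley-derived rats. Compound was given in normal saline at 1 mL/kg, either as a slow iv bolus into the jugular vein or orally by gavage. Plasma underwent liquid-liquid extraction and reverse-phase HPLC. Terminal elimination half-life and time of observed peak concentration were taken from the profiles.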"}, "[3]": {"test": "Volume of distribution of central compartment (= dose+ plasma concentration at time zero) after intravenous dose of 3.87 mg/kg", "assay_type": "ADME, organism-based", "set-up": "dose 3.87 mg/kg, route intravenous", "conditions": "read-out: VI", "summary_of_the_method": "(§3)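 Jugular-vein slow iv bolus (normal saline, 1 mL/kg) in male Sprague-Dawley-derived rats. Plasma was sampled via the tail vein at 0.1–24 h and measured by reverse-phase HPLC after liquid-liquid extraction. Central volume was taken as dose divided by plasma concentration at time zero. Terminal-phase volume was derived from clearance and the plasma elimination rate constant.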"}, "[4]": {"system": "Rattus norvegicus", "test": "% decrease in blood pressure after 4 hours in male rats at a dose of 0.1 mg/kg by using Renal artery hypertensive model", "assay_type": "functional", "summary_of_the_method": "(§4)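 Male Sprague-Dawley rats (300-350 g) were made hypertensive by renal artery ligation and used on day 6 or 7 after ligation. Arterial pressure was measured from an indwelling femoral artery catheter, with blood pressure and heart rate recorded on line. Read-out is % decrease in blood pressure at 4 h, ±SEM, with number of rats.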"}, "[5]": {"system": "Rattus norvegicus", "test": "% decrease in blood pressure after 4 hours at a dose of 3 mg/kg in male rats by using Renal artery hypertensive model", "assay_type": "functional", "summary_of_the_method": "as §4"}, "[6]": {"system": "Rattus norvegicus", "test": "% decrease in blood pressure after 4 hours in male rats at a dose of 0.3 mg/kg by using Renal artery hypertensive model", "assay_type": "functional", "summary_of_the_method": "as §4"}, "[7]": {"test": "Cmax value after oral dose of 3.87 mg/kg", "assay_type": "ADME, organism-based", "set-up": "dose 3.87 mg/kg, route oral", "conditions": "in vivo", "summary_of_the_method": "(§5)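 Male Sprague-Dawley-derived rats were dosed with compound in normal saline (1 mL/kg), by gavage or as a slow IV bolus into the jugular vein. Heparinized tail-vein blood was taken at 0.25-24 h, extracted liquid-liquid and assayed by reverse-phase HPLC. Cmax is the observed peak concentration and AUC is mean (SEM). F compares oral with IV AUC, corrected for dose and assuming dose proportionality.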"}, "[8]": {"system": "Rattus norvegicus", "test": "% decrease in blood pressure after 24 hours at a dose of 1 mg/kg in male rats by using Furosemide-treated spontaneous hypertensive model", "assay_type": "functional", "summary_of_the_method": "as §1"}, "[9]": {"test": "Half-life period after oral dose of 3.87 mg/kg", "assay_type": "ADME, organism-based", "set-up": "dose 3.87 mg/kg, route oral", "conditions": "in vivo", "summary_of_the_method": "as §2"}, "[10]": {"test": "Apparent bioavailability after oral dose of 3.87 mg/kg", "assay_type": "ADME, organism-based", "conditions": "eutheria, in vivo", "summary_of_the_method": "as §5"}, "[11]": {"system": "Rattus norvegicus", "test": "% decrease in blood pressure after 4 hours at a dose of 1 mg/kg in male rats by using Furosemide-treated spontaneous hypertensive model", "assay_type": "functional", "summary_of_the_method": "as §1"}, "[12]": {"test": "Area under curve after oral dose of 3.87 mg/kg", "assay_type": "ADME, organism-based", "set-up": "dose 3.87 mg/kg, route oral", "conditions": "in vivo", "summary_of_the_method": "as §5"}, "[13]": {"test": "Half-life period of compound after intravenous dose of 3.87 mg/kg", "assay_type": "ADME, organism-based", "set-up": "dose 3.87 mg/kg, route intravenous", "conditions": "in vivo", "summary_of_the_method": "as §2"}, "[14]": {"target": "T1, Type-1 angiotensin II receptor A (Rattus norvegicus, UniProt P25095)", "T1 sequence (P25095 whole entry)": "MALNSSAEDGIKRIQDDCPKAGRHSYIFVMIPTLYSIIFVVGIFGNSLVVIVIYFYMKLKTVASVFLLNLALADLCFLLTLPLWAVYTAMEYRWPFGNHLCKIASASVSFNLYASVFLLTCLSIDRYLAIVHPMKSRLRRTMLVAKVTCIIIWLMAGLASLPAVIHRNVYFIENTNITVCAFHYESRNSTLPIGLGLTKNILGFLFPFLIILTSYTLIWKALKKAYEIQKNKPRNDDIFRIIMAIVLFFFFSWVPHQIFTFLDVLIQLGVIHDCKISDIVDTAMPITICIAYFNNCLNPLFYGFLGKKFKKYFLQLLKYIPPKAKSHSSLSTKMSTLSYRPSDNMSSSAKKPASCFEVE", "test": "Binding affinity against angiotensin II receptor from rat liver", "summary_of_the_method": "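Rat liver membranes were incubated with [125I]-saralasin to measure angiotensin II type 1 receptor binding. Nonspecific binding was defined with 1 µM angiotensin.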"}, "[15]": {"test": "Volume of distribution of the terminal phase (= CLp+ plasma elimination rate constant) after intravenous dose of 3.87 mg/kg", "assay_type": "ADME, organism-based", "set-up": "dose 3.87 mg/kg, route intravenous", "conditions": "read-out: Vbeta", "summary_of_the_method": "as §3"}, "[16]": {"system": "Rattus norvegicus", "test": "% decrease in blood pressure after 4 hours in male rats at a dose of 0.03 mg/kg by using Renal artery hypertensive model", "assay_type": "functional", "summary_of_the_method": "as §4"}, "[17]": {"test": "Plasma clearance after intravenous dose of 3.87 mg/kg", "assay_type": "ADME, organism-based", "set-up": "dose 3.87 mg/kg, route intravenous", "conditions": "read-out: Clp", "summary_of_the_method": "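Male Sprague-Dawley-derived rats received a slow iv bolus into the jugular vein of the compound in normal saline (1 mL/kg). Tail-vein heparinized blood was drawn from 0.1 to 24 h and assayed by reverse-phase HPLC after liquid-liquid extraction. Total plasma clearance was calculated as dose divided by AUC and reported as mean (SEM).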"}, "[18]": {"system": "Rattus norvegicus", "test": "% decrease in blood pressure after 4 hours at a dose of 0.3 mg/kg in male rats by using Renal artery hypertensive model", "assay_type": "functional", "summary_of_the_method": "as §4"}, "[19]": {"system": "Rattus norvegicus", "test": "% decrease in blood pressure after 4 hours at a dose of 10 mg/kg in male rats by using Renal artery hypertensive model", "assay_type": "functional", "summary_of_the_method": "as §4"}, "[20]": {"system": "Rattus norvegicus", "test": "% decrease in blood pressure after 4 hours in male rats at a dose of 10 mg/kg by using Renal artery hypertensive model", "assay_type": "functional", "summary_of_the_method": "as §4"}, "[21]": {"system": "Rattus norvegicus", "test": "% decrease in blood pressure after 4 hours at a dose of 30 mg/kg in male rats by using Renal artery hypertensive model", "assay_type": "functional", "summary_of_the_method": "as §4"}}, "note": "Calls of active or inactive are those of the source. The calls are words filed in the database; no cut-off is given here.", "data": [{"smiles": "CCCN(Cc1ccc(-c2ccccc2-c2nn[nH]n2)cc1)c1ncccc1C(=O)OC", "values": [{"measurement": "Decrease in blood pressure", "setting": "[1]", "result": "inactive"}]}, {"smiles": "CCc1nc2c(C)cc(C)nc2n1Cc1ccc(-c2ccccc2-c2nnn[nH]2)cc1", "note": "[L-158809]", "values": [{"measurement": "Tmax", "setting": "[2]", "result": 2, "unit": "h"}, {"measurement": "Vd", "setting": "[3]", "result": 0.41, "unit": "L/kg"}, {"measurement": "Decrease in blood pressure", "setting": "[4]", "result": 15, "unit": "%"}, {"measurement": "Decrease in blood pressure", "setting": "[5]", "result": 32, "unit": "%"}, {"measurement": "Decrease in blood pressure", "setting": "[6]", "result": 25, "unit": "%"}, {"measurement": "Cmax", "setting": "[7]", "result": 1590, "unit": "ng/mL"}, {"measurement": "Decrease in blood pressure", "setting": "[8]", "result": 30, "unit": "%"}, {"measurement": "half-life", "setting": "[9]", "result": 3.9, "unit": "h"}, {"measurement": "bioavailability", "setting": "[10]", "result": 66.7, "unit": "%"}, {"measurement": "Decrease in blood pressure", "setting": "[11]", "result": 32, "unit": "%"}, {"measurement": "AUC", "setting": "[12]", "result": 11.14, "unit": "µg/h/mL"}, {"measurement": "half-life", "setting": "[13]", "result": 4.5, "unit": "h"}, {"measurement": "Ki", "setting": "[14]", "result": 0.45, "unit": "nM"}, {"measurement": "Vd", "setting": "[15]", "result": 1.78, "unit": "L/kg"}, {"measurement": "Decrease in blood pressure", "setting": "[16]", "result": 8, "unit": "%"}, {"measurement": "clearance", "setting": "[17]", "result": 1.47, "unit": "mL/min"}]}, {"smiles": "CCCN(Cc1ccc(-c2ccccc2-c2nn[nH]n2)cc1)c1ncccc1C=O", "values": [{"measurement": "Decrease in blood pressure", "setting": "[18]", "result": 15, "unit": "%"}]}, {"smiles": "CCCCc1nc(Cl)c(C(=O)O)n1Cc1ccc(-c2ccccc2-c2nn[nH]n2)cc1", "note": "[CARBOXYLIC ACID METABOLITE]", "values": [{"measurement": "Decrease in blood pressure", "setting": "[19]", "result": 40, "unit": "%"}]}, {"smiles": "CCOC(=O)c1cnc(CC)nc1NCc1ccc(-c2ccccc2-c2nn[nH]n2)cc1", "values": [{"measurement": "Decrease in blood pressure", "setting": "[20]", "result": 14, "unit": "%"}, {"measurement": "Decrease in blood pressure", "setting": "[21]", "result": 32, "unit": "%"}, {"measurement": "Ki", "setting": "[14]", "result": 20.6, "unit": "nM"}]}]}
